MEKK2 WT-MEK5: raises or lowers MEK5 binding to wildtype human MEKK2 PB1 domain; bead flow cytometry, Alexa488-MEK5 binding to MEKK2 WT; actives lie on both sides; binding response (% of control), % at 10 µM; actives 1.1% (n = 290,000); AID 1531; in the data active = binding response below about 67% or above about 130%
ABCG2 block: human ABCG2 inhibition, ABCB1 as counter-screen; Q9UNQ0; IgMXP3 cells, JC-1 efflux, flow cytometry; inhibition, % at 6.6 µM; actives 0.1% (n = 190,000);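 active = inhibition above 80%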;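 note: 0% = DMSO and 100% = nicardipine control wells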
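Measure – % inhibition of efflux relative to nicardipine and DMSO · Test system – ABCG2 IgMXP3 and barcoded ABCB1 CCRF-Adr cell mix · Control set – nicardipine as high control, DMSO as low control · Compound – one concentration, 6.6 µM final · Signal – flow cytometry of retained JC-1 fluorescence · Timing – 10 min exposure at 25 °C with rotation, no wash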
WT yeast gro inh: growth inhibition of WT yeast, mitochondrial fusion screen; mitochondrial fusion phenotypic screen, WT strain; actives 2.1% (n = 190,000); AID 1362; inhibition, % at 10 µM; in the data active = inhibition above about 58%; tested in S. cerevisiae
MEKK2 mut-MEK5: signal of MEK5 binding to mutant human MEKK2 PB1 domain. actives 0.35% (n = 290,000). AID 1530. bead flow cytometry, Alexa488-MEK5 binding to MEKK2 mutant. percent response, % at 10 µM; in the data active = percent response above about 24%, passing the limit was not always enough
MEKK3 PB1 HTS: MEKK3-MEK5 PB1 interaction, increase or decrease; Q99759; bead-based flow cytometry, Alexa488-MEK5 binding to MEKK3; actives lie on both sides; 0 = blocked by unlabeled MEK5, 100 = vehicle; binding response (% of control), % at 10 µM; actives 1.4% (n = 290,000); AID 1529;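 active = binding response more than 3 SD above or below the average of its plate-row segment, actives on both sides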;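 note: Alexa488 bead fluorescence after subtracting the streptavidin-only scavenger bead signal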
Target sequence (Q99759 whole entry, looked up): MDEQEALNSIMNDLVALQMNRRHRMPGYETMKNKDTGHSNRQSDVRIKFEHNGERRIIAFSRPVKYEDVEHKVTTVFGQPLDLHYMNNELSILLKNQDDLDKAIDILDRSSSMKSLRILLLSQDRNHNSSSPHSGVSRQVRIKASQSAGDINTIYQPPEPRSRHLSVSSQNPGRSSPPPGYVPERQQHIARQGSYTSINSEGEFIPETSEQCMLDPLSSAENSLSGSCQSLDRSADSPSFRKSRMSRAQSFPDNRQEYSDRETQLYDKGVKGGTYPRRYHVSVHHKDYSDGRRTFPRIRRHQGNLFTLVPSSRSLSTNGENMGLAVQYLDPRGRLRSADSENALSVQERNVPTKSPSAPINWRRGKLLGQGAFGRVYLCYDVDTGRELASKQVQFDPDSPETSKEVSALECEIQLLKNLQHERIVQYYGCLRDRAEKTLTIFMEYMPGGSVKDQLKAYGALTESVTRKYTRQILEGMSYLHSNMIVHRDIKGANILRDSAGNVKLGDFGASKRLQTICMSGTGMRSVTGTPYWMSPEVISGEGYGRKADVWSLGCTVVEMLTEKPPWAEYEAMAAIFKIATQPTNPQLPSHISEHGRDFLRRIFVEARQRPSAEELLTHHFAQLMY
ABCB1 block: inhibitors of human ABCB1 transporter, ABCG2 counter-screen. actives 0.067% (n = 190,000). inhibition, % at 6.6 µM. P08183. AID 1326. CCRF-Adr cells, JC-1 efflux, flow cytometry; in the data active = inhibition above about 40%;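 note: 0% = vehicle and 100% = reference inhibitor; higher value means more JC-1 retained so stronger ABCB1 efflux block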
MEKK2wt confirm: raises or lowers MEK5 binding to wildtype human MEKK2, retest; shares compounds with MEKK3 PB1 HTS; bead flow cytometry, Alexa488-MEK5 binding to MEKK2 WT; actives lie on both sides; binding response (% of control), % at 10 µM; actives 2.4% (n = 5,900); AID 1892; in the data active = binding response below about 16% or above about 210%; inactive = in between
MEKK2mut-MEK5: signal of MEK5 binding to mutant human MEKK2, retest; shares compounds with MEKK3 PB1 HTS; bead flow cytometry, Alexa488-MEK5 binding to MEKK2 mutant; percent response, % at 10 µM; actives 2% (n = 5,900); AID 1893; in the data active = percent response mostly above about 71%, no sharp cut-off; inactive = mostly below about 38%;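 note: higher means compound restores mutant binding toward wildtype level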
MEKK3-MEK5 inh: MEKK3-MEK5 PB1 inhibition, single concentration confirmation | shares compounds with MEKK3 PB1 HTS | bead flow cytometry, Alexa488-MEK5 binding to MEKK3; active compounds read low | binding response (% of control), % at 10 µM | actives 1.8% (n = 5,900);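 active = binding response below 72% of control, or above a set upper limit, though filed actives all read lower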;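 note: 100% = DMSO only wells and 0% = binding blocked by excess unlabeled MEK5; lower values mean stronger disruption of MEK5 binding to MEKK3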
Starred values were filed as active, the others as inactive; nt = no result given; + = active, no number; [ ] = another dose, or the depositor's remark. This is a sample that favours compounds with a hit; in the whole collection about 3.5% have one here.

SMILES	MEKK2 WT-MEK5	ABCG2 block	WT yeast gro inh	MEKK2 mut-MEK5	MEKK3 PB1 HTS	ABCB1 block	MEKK2wt confirm	MEKK2mut-MEK5	MEKK3-MEK5 inh
CCn1cc(CN2CCC(n3nccc3NC(=O)c3ccc4c(c3)OCO4)CC2)c(C)n1	108	nt	nt	5	102	nt	nt	nt	nt
CCOC(=O)c1sc(NC(=O)CCCn2nc([N+](=O)[O-])c(Cl)c2C)c(C(=O)OCC)c1C	99	32	6	-1	104	12	nt	nt	nt
S=C(Nc1ccccc1)N1CCn2cccc2C1c1cccnc1 (configuration not stated)	107	5	-4	15	101	0	nt	nt	nt
C=C1CCC[C@]2(C)C[C@H]3OC(=O)C(CNC(C)CCCC(C)C)[C@H]3CC12 (some centres not stated)	138*	nt	nt	17	109	nt	138	29	107
CCOC(=O)C1=C(C)N(C)C(C)=C(C(=O)OCC)C1c1ccc(Cl)cc1	107	17	29	0	130*	2	21	-25	46*
CCOc1ccc(C(=O)C[n+]2cccc3cc(C)ccc32)cc1	108	nt	nt	0	90	nt	nt	nt	nt
O=C(Cn1cc(C(F)(F)F)cc(Cl)c1=O)NCCc1ccccc1	108	20	17	0	135*	0	103	2	102
O=C1CN(C(=O)COc2ncnc3ccccc23)c2ccccc2N1	99	5	-3	15	101	1	nt	nt	nt
O=c1c2ccccc2nc(/C=C/c2c[nH]c3ccccc23)n1-c1ccc([N+](=O)[O-])cc1	95	1	7	-2	75*[inhibitor]	0	96	-7	96
OC(CN1CCN(c2ccccn2)CC1)Cn1c2ccc(Cl)cc2c2cc(Cl)ccc21 (configuration not stated)	137*	2	10	13	111	0	132	15	106
Cc1nc(CSc2nnc3scc(-c4ccc(Cl)cc4)n23)cs1	98	7	-1	0	101	1	nt	nt	nt
COC(=O)c1ccc(N2CCN(S(=O)(=O)c3ccc(C)cc3)CC2)c([N+](=O)[O-])c1	91	5	16	-4	97	1	nt	nt	nt
COC(=O)C1CCN(C(=O)CN2C(=O)NC(CCc3ccccc3)C2=O)CC1 (configuration not stated)	124	0	11	9	122*	0	99	-1	103
CCN1C(=O)CC(NC2CCN(C(=O)c3ccc(F)cc3)CC2)C1=O (configuration not stated)	105	nt	nt	5	102	nt	nt	nt	nt
Cc1cc(N2CCN(c3ccccc3)CC2)nc(NCc2ccccc2)n1	168*	2	40	18	109	3	161	42	109
COc1cc2c(cc1OC)CN(C(=O)C(CCSC)NS(=O)(=O)c1ccc(C)cc1)CC2 (configuration not stated)	102	nt	nt	5	101	nt	nt	nt	nt
CCC(Br)C(=O)Nc1ccc(OC)cc1 (configuration not stated)	106	5	-4	10	104	0	nt	nt	nt
Cc1cc(C)nc(N/N=C/c2ccccc2Cl)n1	98	nt	nt	-6	93	nt	nt	nt	nt
COc1ccc(C(=O)NCC(=O)OCC(=O)NCCC2=CCCCC2)cc1	96	3	-14	-3	100	0	nt	nt	nt
Fc1ccc(NC(=S)Nc2cccc3cnccc23)cc1	101	3	50	-1	113	0	nt	nt	nt
CN(CC(=O)NCCc1ccccc1)S(=O)(=O)c1ccccc1	102	5	6	3	103	0	nt	nt	nt
O=C(Cc1cccs1)NCc1ccccc1Br	99	nt	nt	-3	100	nt	nt	nt	nt
CC(C)c1ccccc1-n1c(SCC(=O)N2CCc3ccccc3C2)nc2ccccc2c1=O	103	2	14	0	155*	5	92	-8	98
Cc1ccc(S(=O)(=O)NN)c(C)c1N1CCCC1=O	58	nt	nt	-21	44*[inhibitor]	nt	100	-11	99
Cc1cc2ncn(CCC(=O)NC(C)(C)C)c2cc1C	4.0*[inhibitor]	2	-6	-46	3.0*[inhibitor]	2	104	4	105
SMILES	MEKK2 WT-MEK5	ABCG2 block	WT yeast gro inh	MEKK2 mut-MEK5	MEKK3 PB1 HTS	ABCB1 block	MEKK2wt confirm	MEKK2mut-MEK5	MEKK3-MEK5 inh
Fc1cccc(NC(=S)NCCCN2CCOCC2)c1	95	1	-1	-3	98	0	nt	nt	nt
c1ccc(-c2cc(NCCN3CCCCC3)c3ccccc3n2)cc1	139*	nt	nt	23	111	nt	119	10	105
COC/C=C/C1=CC2=CC(=O)C(C)(OC(=O)c3cnc4ccccc4n3)C(=O)C2=CN1CC(C)C (configuration not stated)	85	nt	nt	-2	80*[inhibitor]	nt	101	3	101
COc1ccc2c(c1)nc(SCC(C)O)n2C (configuration not stated)	108	6	-4	4	132*	0	102	11	105
Cc1cc2oc3cc(NCCC4CCCN4C)ccc3c(=O)c2cc1C (configuration not stated)	178*	nt	nt	22	109	nt	142	21	103
Nc1nc(-c2ccccc2)nc2sc3c(c12)CCCC3	108	23	5	0	103	0	nt	nt	nt
CC(C)n1cnc2c(N(C)c3ccccc3)nc(N(CCN(C)C)Cc3ccccc3)nc21	175*	nt	nt	22	114	nt	137	7	103
Cc1nc(-c2ccccc2)sc1C1(C)CC(c2c(Cl)cccc2Cl)=NO1 (configuration not stated)	103	nt	nt	5	105	nt	nt	nt	nt
OCC1(Cc2cccc(Cl)c2)CCCN(Cc2cnn(-c3ccccc3)c2)C1 (configuration not stated)	140*	1	13	24	94	2	130	20	103
CC(=O)Nc1nc(NC(=O)/C=C/c2ccccc2)n(-c2ccccc2)n1	105	-3	4	2	140*	0	104	-3	104
CCOC(=O)c1c(NC(=O)Cc2ccccc2)sc2c1CC(C)(C)NC2(C)C	120	nt	nt	6	104	nt	nt	nt	nt
COc1cc(/C=N/S(=O)(=O)CCc2ccccc2)cc(OC)c1O	103	1	4	0	128*	0	103	-1	100
NC1=NC(=O)/C(=C/c2cn(CCC(=O)O)nc2-c2ccc(F)cc2)S1	111	-3	-18	1	129*	-1	98	-2	100
